Experimental data: paper PMC5110367 (Nature chemical biology, 2016)
Where a chain is given by its changes, count along the chain named. Where two headings read alike, the source gives them in different places.

Legend:
[1] = molecular target: T1, PPARα LBD (Homo sapiens, UniProt Q07869); experiment: Lanthascreen TR-FRET PPAR-alpha coactivator assay; assay type: biochemical
T1 sequence (Q07869 239-466 limits assumed): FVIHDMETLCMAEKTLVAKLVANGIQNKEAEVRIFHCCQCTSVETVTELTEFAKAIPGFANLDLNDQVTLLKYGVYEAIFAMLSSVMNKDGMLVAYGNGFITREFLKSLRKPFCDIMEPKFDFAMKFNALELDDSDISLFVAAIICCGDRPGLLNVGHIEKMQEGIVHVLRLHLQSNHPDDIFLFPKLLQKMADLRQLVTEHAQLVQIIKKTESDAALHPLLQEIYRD

[2] = molecular target: T2, PPARα (Mus musculus, UniProt P23204); experiment: PPRE-driven luciferase assay in primary astrocytes; assay type: cell-based; conditions: cultured astrocytes, different concentrations, 4 h
T2 sequence (P23204 1-468): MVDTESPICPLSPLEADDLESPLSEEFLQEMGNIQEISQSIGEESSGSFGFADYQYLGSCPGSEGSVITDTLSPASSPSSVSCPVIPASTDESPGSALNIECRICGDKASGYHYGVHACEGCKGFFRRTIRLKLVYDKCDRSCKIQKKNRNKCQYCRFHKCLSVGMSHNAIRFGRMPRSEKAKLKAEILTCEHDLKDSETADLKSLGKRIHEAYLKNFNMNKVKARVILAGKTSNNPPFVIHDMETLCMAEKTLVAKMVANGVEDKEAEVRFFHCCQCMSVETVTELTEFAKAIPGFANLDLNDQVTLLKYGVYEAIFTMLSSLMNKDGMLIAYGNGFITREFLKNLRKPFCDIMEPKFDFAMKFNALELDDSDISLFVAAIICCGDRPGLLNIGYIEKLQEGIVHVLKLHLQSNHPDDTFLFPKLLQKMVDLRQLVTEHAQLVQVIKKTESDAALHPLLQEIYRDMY

[3] = molecular target: T3, FL-Ppara (Mus musculus, UniProt P23204); assay type: cell-based; conditions: Ppara-null astrocytes transduced with lenti-FL-Ppara, 4 h
T3 sequence (P23204 1-468): T2 sequence (P23204 1-468)

[4] = molecular target: T4, Y314D-Ppara (Mus musculus, UniProt P23204, Y314D); assay type: cell-based; conditions: Ppara-null astrocytes transduced with lenti-Y314D-Ppara, 4 h
T4 sequence (P23204 1-468 Y314D): T2 sequence (P23204 1-468) with Y314D

[5] = molecular target: T5, Y464D-Ppara (Mus musculus, UniProt P23204, Y464D); assay type: cell-based; conditions: Ppara-null astrocytes transduced with lenti-Y464D-Ppara, 4 h
T5 sequence (P23204 1-468 Y464D): T2 sequence (P23204 1-468) with Y464D

[6] = system: PPRE luciferase activity; experiment: PPRE-luciferase assay in Pparb-null astrocytes; assay type: cell-based, mouse; conditions: for inhibition by GW9662 of ligand-mediated increase in PPRE-luciferase activity: Pparb-null astrocytes pre-treated with PPARγ-antagonist GW9662; for PPRE luciferase activity: Pparb-null astrocytes, 4 h
How it was run: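 Astrocytes were taken from mixed glial cultures of 7-day-old Pparb-null mouse pups and pretreated with the PPARγ antagonist GW9662. At 60–70% confluence they were transfected with tk-PPREx3-Luc reporter. After 24 h they were treated with graded concentrations of test compound for 4 h, then luciferase activity was read.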

[7] = system: CREB promoter; experiment: ChIP analyses of the CREB promoter; assay type: cell-based; conditions: ChIP followed by real-time PCR
[8] = system: Ppara-null hippocampal neurons; experiment: Dendritic spine density; assay type: cell-based, mouse; conditions: Ppara-null neurons transduced with lenti-FL-Ppara or lenti-Y464D-Ppara
How it was run: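 Ppara-null hippocampal neurons were taken from E18 fetuses and treated with 10 μM AraC to remove glia. They were differentiated 9–10 days, then transduced 48 h with lentivirions carrying GFP (vector), FL-Ppara or Y464D-Ppara. Neurons then received vehicle (DMSO) or test compound for 24 h. They were stained with Dylight-554-phalloidin, and spine density was scored by fluorescence microscopy.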

[9] = system: Ppara-null hippocampal neurons; assay type: cell-based, mouse
How it was run: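 Cell lysates were made in RIPA buffer with protease/phosphatase inhibitors, needle-sheared, rotated 30 min at 4°C and spun at 18,000 × g. Samples of 15–30 μg were run on 10% or 12% SDS gels and semidry-transferred to nitrocellulose. Anti-CREB (1:1000) was applied overnight at 4°C, then IR-dye secondary (1:17,000) for 45 min at room temperature. Infrared imaging followed, with densitometry normalised to loading controls.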

[10] = system: Ppara-null hippocampal neurons; experiment: AMPA-driven calcium influx in transduced Ppara-null hippocampal neurons; assay type: cell-based, mouse; conditions: 50 μM N20C present
How it was run: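 Primary hippocampal neurons came from pooled E18 Ppara-null fetal mice. Tissue was trypsinised 5 min at 37°C and plated on poly-D-lysine in neurobasal medium. AraC (10 μM) was added next day, and cells differentiated for 9–10 days. Neurons were lentivirally transduced with the indicated Ppara construct, then given the test compound. 50 μM N20C blocked NMDA-receptor calcium flow during AMPA stimulation. Mean of three independent experiments.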

[11] = Ppara-null neurons transduced with FL-Ppara
[12] = Ppara-null neurons transduced with lenti-Y314D-Ppara
[13] = Ppara-null neurons transduced with lenti-Y464D-Ppara
[14] = Ppara-null neurons transduced with lenti-Y464D/Y314D-Ppara
[15] = lenti-Y314D/Y464D-Ppara-transduced

For `CCCCCCCCCCCCCCCC(N)=O` [HEX, hexadecanamide], the EC50 [1] was 5.26 µM, the PPRE-luciferase activity [2] was “increased the PPRE-luciferase activity in a dose-dependent manner” and the PPRE-luciferase reporter activity [3] was “markedly induced PPRE reporter activity”. The PPRE-luciferase activity [4] was “partial induction of PPRE-luciferase activity”, the PPRE-luciferase activity [5] was “unable to stimulate PPRE-luciferase activity” and the “inhibition by GW9662 of ligand-mediated increase in PPRE-luciferase activity” value [6] was “remained unable to inhibit”. The PPRE luciferase activity [6] was “markedly increased PPRE luciferase activity”, the “recruitment of PPARα and PGC1α to the CREB promoter” value [7] was “stimulated the recruitment of PPARα and its coactivator PGC1α to the CREB promoter” and the “density of dendritic spines” value [8] was “stimulated the density of spines only when Ppara-null neurons were transduced with lenti-FL-Ppara, but not lenti-Y464D-Ppara”. For the same compound, the “expression of CREB” value [9, 11] was “stimulated the expression of CREB”, the “expression of CREB” value [9, 12] was “only partially restored the expression of CREB” and the “expression of CREB” value [9, 13] was “remained unable to increase the expression of CREB”. The “expression of CREB” value [9, 14] was “remained unable to increase the expression of CREB”, the AMPA-mediated calcium influx ([10]; lenti-FL-Ppara-transduced) was “stimulated AMPA-mediated calcium influx” and the AMPA-mediated calcium influx ([10]; lenti-Y314D-Ppara-transduced) was “only able to partially restore”. The AMPA-mediated calcium influx [10, 15] was “remained unable to increase AMPA mediated calcium influx” and the AMPA-mediated calcium influx ([10]; lenti-Y464D-Ppara-transduced) was “remained unable to increase AMPA mediated calcium influx”.
`CCCCCCCCC=CCCCCCCCC(N)=O` [OCT, 9-octadecenamide] was tested, and the EC50 [1] was 4.84 µM, the PPRE-luciferase activity [2] was “increased the PPRE-luciferase activity in a dose-dependent manner” and the PPRE-luciferase reporter activity [3] was “markedly induced PPRE reporter activity”. The PPRE-luciferase activity [4] was “partial induction of PPRE-luciferase activity”, the PPRE-luciferase activity [5] was “unable to stimulate PPRE-luciferase activity” and the “inhibition by GW9662 of ligand-mediated increase in PPRE-luciferase activity” value [6] was “remained unable to inhibit”. For the same compound, the PPRE luciferase activity [6] was “markedly increased PPRE luciferase activity”, the “recruitment of PPARα and PGC1α to the CREB promoter” value [7] was “stimulated the recruitment of PPARα and its coactivator PGC1α to the CREB promoter” and the “density of dendritic spines” value [8] was “stimulated the density of spines only when Ppara-null neurons were transduced with lenti-FL-Ppara, but not lenti-Y464D-Ppara”. The “expression of CREB” value [9, 11] was “stimulated the expression of CREB”, the “expression of CREB” value [9, 12] was “only partially restored the expression of CREB” and the “expression of CREB” value [9, 13] was “remained unable to increase the expression of CREB”. The “expression of CREB” value [9, 14] was “remained unable to increase the expression of CREB”, the AMPA-mediated calcium influx ([10]; lenti-FL-Ppara-transduced) was “stimulated AMPA-mediated calcium influx” and the AMPA-mediated calcium influx ([10]; lenti-Y314D-Ppara-transduced) was “only able to partially restore”. For the same compound, the AMPA-mediated calcium influx [10, 15] was “remained unable to increase AMPA mediated calcium influx” and the AMPA-mediated calcium influx ([10]; lenti-Y464D-Ppara-transduced) was “remained unable to increase AMPA mediated calcium influx”.
